Screening results (PubChem)
A selection: hits, their analogues and other compounds. The true share with any hit is near 3.5%.
RGS4 act – RGS4 potentiation or activation; HEK293 M3R/inducible RGS4, carbachol calcium flux Fluo4; active compounds read low; B-score at 10 µM; 310,000 compounds, 0.92% hits; AID 463111;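 active = B-score of the integrated calcium signal more than 4 SD below the library mean, with starting fluorescence not abnormally high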;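 also: negative B-score means reduced calcium response which marks RGS4 activation or potentiation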
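Material: M3R-expressing HEK293 line, RGS4 induced by doxycycline | Schedule: Overnight RGS4 induction, 30 min dye load 37 °C, 20 min compound RT | Measured by: Fluo4 fluorescence kinetic imaging of calcium | Read-out: Integrated calcium ratio converted to B score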
RGS4 inh – inhibitors of human RGS4 | P49798 | HEK293 M3R/RGS4 inducible, Fluo-4 calcium flux; active compounds read high; triggered by carbachol at its EC20 | B-score at 10 µM | 310,000 compounds, 0.45% hits | AID 463165;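 active = B-score, a plate-corrected calcium signal, over three deviations above library mean, with baseline fluorescence within five deviations of library mean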;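 also: RGS4 expression induced by doxycycline in cells with stable M3 receptor; B-score is computed from the integrated fluorescence ratio over baseline after carbachol; higher B-score means a larger calcium signal and so more RGS4 inhibition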
Target sequence (P49798 whole entry, looked up): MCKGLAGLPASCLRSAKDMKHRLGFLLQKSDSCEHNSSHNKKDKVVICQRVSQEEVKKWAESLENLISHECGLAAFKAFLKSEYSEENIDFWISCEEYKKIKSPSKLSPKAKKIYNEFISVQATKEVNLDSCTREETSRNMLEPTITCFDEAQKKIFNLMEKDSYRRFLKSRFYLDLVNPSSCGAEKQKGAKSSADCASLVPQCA
MrgX1 ag – activates human MrgX1 receptor signaling | Q96LB2 | MrgX1-HEK293 cells, Fluo-4 calcium fluorescence, agonist mode; active compounds read high | B-score at 10 µM | 310,000 compounds, 0.44% hits;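 active = calcium response B-score plate-corrected fluorescence ratio at least 3 library SD, with starting fluorescence B-score inside 5 SD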
Target sequence (Q96LB2 whole entry, looked up): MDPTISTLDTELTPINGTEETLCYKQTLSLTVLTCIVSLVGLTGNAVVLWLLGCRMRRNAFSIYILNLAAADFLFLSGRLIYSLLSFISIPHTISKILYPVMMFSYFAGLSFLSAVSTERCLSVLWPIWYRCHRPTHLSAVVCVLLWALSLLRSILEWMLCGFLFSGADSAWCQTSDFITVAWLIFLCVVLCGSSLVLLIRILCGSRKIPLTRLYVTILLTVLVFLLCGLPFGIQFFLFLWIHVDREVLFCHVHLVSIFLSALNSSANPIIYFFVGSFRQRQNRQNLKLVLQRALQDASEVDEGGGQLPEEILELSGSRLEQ
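Material: HEK293 cells stably expressing human MrgX1 receptor | Quantity: 15,000 cells per well | Times: Cells plated overnight, dye loaded 0.5 h 37 °C, 0.5 h room temperature | Measured by: Kinetic Fluo-4 NW fluorescence of intracellular calcium | Control set: Positive and negative controls per plate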
MrgX1 PAM – human MrgX1 positive allosteric modulation, primary screen; B-score at 10 µM; Q96LB2; MrgX1-HEK293, Fluo-4 calcium flux, FDSS; active compounds read high; 310,000 compounds, 0.63% hits;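 active = plate-corrected calcium response at least 3 library SD above typical, normal starting fluorescence, not activating the receptor alone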;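 also: compound read alongside a low EC10 to EC30 dose of BAM8-22 agonist; peak minus trough fluorescence over baseline measured at the second addition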
MrgX1 antagonist – antagonists of human MrgX1 receptor. Q96LB2. MRGX1-HEK293 calcium flux, Fluo-4, BAM8-22 antagonism; active compounds read low. B-score at 10 µM. 310,000 compounds, 1.3% hits;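 active = calcium-response B-score plate-corrected more than 3 library SD below zero, starting fluorescence within 5 deviations, no agonist response on first addition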;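 also: peak minus trough fluorescence over baseline after final BAM8-22 challenge near maximal dose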
RGS4 block valid – RGS4 inhibitor validation. shares compounds with RGS4 inh. HEK293 M3R/RGS4, carbachol calcium Fluo-4 fluorescence; carbachol added at its EC20; 0 = buffer wells, 100 = carbachol control. calcium response, % at 10 µM. 1,700 compounds, 65% hits;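 active = duplicate-averaged calcium response above the buffer-only control mean plus 5 SD of those controls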;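 also: integrated fluorescence ratio F max minus min over baseline F0; higher response in RGS4-induced cells means RGS4 inhibition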
M3R Ca ctr – non-induced cell nonspecific activity of RGS4 inhibitors. activity (percent), % at 10 µM. shares compounds with RGS4 inh. HEK293 M3R non-induced, carbachol calcium Fluo-4; submaximal (EC20) carbachol stimulus; buffer wells 0%, carbachol control wells 100%. 1,900 compounds, 20% hits. AID 493000; call rule not given here;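 also: RGS4 induction absent so cells express M3R without RGS4; higher means more calcium signal and flags a non-specific hit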
RGS4 inh ctr2 – second RGS4 inhibitor counter-screen in uninduced cells lacking carbachol; shares compounds with RGS4 inh; HEK293 M3R/RGS4 non-induced, Fluo-4 calcium, no carbachol; normalised: buffer wells 0%, carbachol wells 100%; calcium response (agonist-mode artifact), % at 10 µM; 1,900 compounds, 22% hits; AID 493001;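 active = duplicate-averaged calcium rise in uninduced cells above buffer wells' mean plus 5 SD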
Large screens that a line does not name were inactive (follow-up assays come after a bar, where shown).

CC(C)CC(=O)Nc1ccc2c(c1)nc(CCN1CCOCC1)n2C	none
COc1ccc2[nH]cc(CCn3ccc(O)c(C/C=C/c4ccccc4)c3=O)c2c1	RGS4 inh 7.33 | RGS4 block valid 18.0% | M3R Ca ctr inactive | RGS4 inh ctr2 inactive
O=C(c1nnsc1S(=O)c1ccc(Cl)cc1)N1CCOCC1 (stereo not given)	RGS4 inh 7.14 (no result: MrgX1 ag, MrgX1 PAM, MrgX1 antagonist) | RGS4 block valid 31.0% | M3R Ca ctr inactive | RGS4 inh ctr2 23.5%
O=C(CNC(=O)C(c1ccccc1)c1ccccc1)N/N=C\c1cccc(O)c1	none
CCc1nnc(NS(=O)(=O)c2ccc(N=Cc3c(C)[nH]n(-c4ccc(Cl)cc4)c3=O)cc2)s1	none | M3R Ca ctr inactive | RGS4 inh ctr2 inactive
CCOC(=O)C1CCN(C(C(=O)NC2CCCC2)c2ccc(C)cc2)CC1 (stereo not given)	RGS4 inh 5.3 | RGS4 block valid 21% | M3R Ca ctr inactive | RGS4 inh ctr2 inactive
CCCNS(=O)(=O)c1cc(Cl)ccc1OC	none
COc1ccc(-n2cccc2/C=C2\C(=N)N3N=C(C(C)C)SC3=NC2=O)cc1	none
O=C(CNc1ccc2ccccc2c1)N/N=C/c1cc2ccccc2nc1Cl	none | M3R Ca ctr inactive | RGS4 inh ctr2 inactive
CCNc1nnc(CCn2nc(C)c(Br)c2C)s1	none
CCOc1cc(/C=C\c2[nH]c(=O)[nH]c(=O)c2[N+](=O)[O-])ccc1OC(C)CC (stereo not given)	none | M3R Ca ctr inactive | RGS4 inh ctr2 50.5%
COC(=O)c1ccc(N2NC(=O)/C(=C/c3cc(OC)c(OC)c(OC)c3)C2=O)cc1	RGS4 inh 4.9 | RGS4 block valid 14% | M3R Ca ctr inactive | RGS4 inh ctr2 inactive
CC(=O)NC(CC(=O)O)c1ccccc1 (stereo not given)	none
CC(=O)Nc1ccc(S(=O)(=O)N(C)CC(=O)OC(C)C(=O)NC2CCCCC2)cc1 (stereo not given)	none
O=C(CCS(=O)(=O)c1ccccc1)NC1CCCCC1	none
Cc1cc(-c2ccccc2)nc(N/N=C/c2ccccc2)n1	none
CC(C)(C)OC(=O)N1CCC(c2cc(-c3cccs3)n[nH]2)CC1	RGS4 inh 4.96 | RGS4 block valid 17.0% | M3R Ca ctr inactive | RGS4 inh ctr2 inactive
OCCOCCn1c(C(CO)Nc2nc(-c3cccc(Br)c3)cs2)nc2ccccc21 (stereo not given)	none | M3R Ca ctr inactive | RGS4 inh ctr2 7.5%
COc1ccccc1N1CC(C(=O)Nc2nnc(SCC(=O)N3CCOCC3)s2)CC1=O (stereo not given)	none
COC(=O)c1sc(N2C(=O)C(O)=C(C(=O)c3ccc(C)o3)C2c2cc(OC)ccc2OC)nc1C (stereo not given)	RGS4 inh 7.3 | RGS4 block valid 46% | M3R Ca ctr 47% | RGS4 inh ctr2 inactive
Cc1ccc(C(=O)CC(SCC(=O)O)c2ccc([N+](=O)[O-])cc2)cc1 (stereo not given)	RGS4 inh 6.29 | RGS4 block valid 11.0% | M3R Ca ctr 36.0% | RGS4 inh ctr2 inactive
O=C(N/N=C/c1c[nH]c2ccccc12)c1ccc2c(c1)OCCO2	none
O=C(/C=C/c1cccnc1)c1cc(F)ccc1O	RGS4 inh 5 | RGS4 block valid 22% | M3R Ca ctr 72% | RGS4 inh ctr2 inactive
Cc1ccc(C(=O)CC(C(=O)O)n2cnc([N+](=O)[O-])n2)cc1 (stereo not given)	RGS4 inh 5.58 | RGS4 block valid 14.5% | M3R Ca ctr inactive | RGS4 inh ctr2 inactive
Cc1cc2oc(=O)cc(CN3CCOCC3)c2cc1C(C)C	none
Cc1sc2ncn(CCC(=O)O)c(=O)c2c1C	none
Cc1ccc(CNC(=S)Nc2ccc(NS(=O)(=O)c3ccc(C)cc3)cc2)cc1	none
CC1CC(NC(=O)c2c(O)nc3sccn3c2=O)CC(C)(C)C1 (stereo not given)	RGS4 inh 13.7 | RGS4 block valid 22.0% | M3R Ca ctr 48.5% | RGS4 inh ctr2 inactive
Cc1ccc(NC(=O)CSc2ncn(-c3ccccc3)n2)cc1C	none
CCOc1ccc(-c2nnc(SCC(=O)Nc3ccc4c(c3)c3ccccc3n4CC)n2N)cc1	none | RGS4 block valid inactive | M3R Ca ctr inactive | RGS4 inh ctr2 inactive
Cc1[nH]n(-c2ccc(Cl)cc2)c(=O)c1C=Nc1ccc(S(=O)(=O)N2CCOCC2)cc1	RGS4 inh 6.27 | RGS4 block valid 31.5% | M3R Ca ctr 55.0% | RGS4 inh ctr2 inactive
Cc1ccc(NC(=O)Cn2cnc([N+](=O)[O-])c2)cc1C	none
Clc1ccc(Cn2c(CN3CCCC3)nc3ccccc32)cc1	none
O=C(CC(SCCO)c1ccc([N+](=O)[O-])cc1)c1ccco1 (stereo not given)	RGS4 inh 5.44 | RGS4 block valid 11.0% | M3R Ca ctr inactive | RGS4 inh ctr2 inactive
CC(=O)Nc1ccc(-c2nnc(SCC(=O)Nc3ccc4c(c3)oc3ccccc34)n2C)cc1	none | M3R Ca ctr inactive | RGS4 inh ctr2 16%
Oc1ccc(Nc2nc(-c3ccc4ccccc4c3)cs2)cc1	RGS4 inh 41 | RGS4 block valid 84% | M3R Ca ctr 88% | RGS4 inh ctr2 inactive
Cc1cc(C(=O)Nc2sc(C)c(C)c2C#N)c(C)o1	RGS4 inh 7.5 | RGS4 block valid 12% | M3R Ca ctr inactive | RGS4 inh ctr2 10%
O=C(NCc1ccccc1)c1onc(CS(=O)(=O)c2ccc(Cl)cc2)c1C(=O)NCc1ccccc1	none
CCCSc1ccc([C@H]2N[C@@](C)(C(=O)OC)[C@H]3C(=O)N(C)C(=O)[C@@H]23)cc1	none
Cc1ccc(C(=O)OCC(=O)Nc2sc3c(c2C#N)CCCCC3)cc1NC(=O)c1ccco1	none
C/C(=N\NC(=O)C1(C)CC1(Br)Br)c1cccc(NC(=O)C(C)(C)C)c1 (stereo not given)	none
COc1ccc(OC)c(C2C(C(=O)c3ccc(C)o3)=C(O)C(=O)N2c2cc(C)on2)c1 (stereo not given)	none
N#CC(C(=O)NC1CCCCC1)=C1CCCCCC1	none
